ChEMBL document CHEMBL1268976, “Stereocontrolled facile synthesis and antimicrobial activity of oximes and oxime ethers of diversely substituted bispidines” (2010)
Values after ≈ are worked out from the molar mass of the structure shown.

How the values were obtained:
Type in all cases: functional
[1] = tested on: Bacillus subtilis; experiment: Antibacterial activity against Bacillus subtilis by broth microdilution method
Outline: (§1)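 In vitro broth microdilution following the NCCLS standard for bacteria (M7-A5). The test panel was Bacillus subtilis, Staphylococcus aureus, Klebsiella pneumoniae and Pseudomonas aeruginosa.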

[2] = tested on: Staphylococcus aureus; experiment: Antibacterial activity against Staphylococcus aureus by broth microdilution method; outline: as §1
[3] = tested on: Klebsiella pneumoniae; experiment: Antibacterial activity against Klebsiella pneumoniae by broth microdilution method; outline: as §1
[4] = tested on: Cryptococcus neoformans; experiment: Antimicrobial activity against Cryptococcus neoformans by broth microdilution method
Outline: (§2)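 Fungal panel of Candida albicans, Candida parapsilosis, Aspergillus niger and Cryptococcus neoformans, tested in vitro by standard NCCLS broth microdilution. The yeast susceptibility reference cited is M27-A.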

[5] = tested on: Candida albicans; experiment: Antifungal activity against Candida albicans by broth microdilution method; outline: as §2
[6] = tested on: Candida parapsilosis; experiment: Antifungal activity against Candida parapsilosis by broth microdilution method; settings: Lodderomyces parapsilosis; outline: as §2
[7] = tested on: Pseudomonas aeruginosa; experiment: Antibacterial activity against Pseudomonas aeruginosa by broth microdilution method; outline: as §1
[8] = tested on: Aspergillus niger; experiment: Antifungal activity against Aspergillus niger by broth microdilution method; outline: as §2
[9] = tested on: Klebsiella pneumoniae; experiment: Ratio of compound MIC90 to gentamicin MIC90 for Klebsiella pneumoniae

Structure (SMILES) | MIC90 [1] | MIC90 [2] | MIC90 [3] | MIC90 [4] | MIC90 [5] | MIC90 [6] | MIC90 [7] | MIC90 [8] | Ratio [9]
CCCOc1ccc(C2NC(c3ccc(OCCC)cc3)C3C(=NO)C2C(c2ccc(OCCC)cc2)NC3c2ccc(OCCC)cc2)cc1 (stereo not drawn) | > 128 µg/mL | > 128 µg/mL | 64 µg/mL (≈ 92.5 µM) | 32 µg/mL (≈ 46.2 µM) | > 128 µg/mL | > 128 µg/mL | 64 µg/mL (≈ 92.5 µM) | 32 µg/mL (≈ 46.2 µM) | 
COc1cccc(C2NC(c3cccc(OC)c3)C3C(=NO)C2C(c2cccc(OC)c2)NC3c2cccc(OC)c2)c1 (stereo not drawn) | > 128 µg/mL | > 128 µg/mL | > 128 µg/mL | > 128 µg/mL | > 128 µg/mL | > 128 µg/mL | 128 µg/mL (≈ 221 µM) | 64 µg/mL (≈ 110 µM) | 
CCCOc1ccc(C2NC(c3ccc(OCCC)cc3)C3C(=NOC)C2C(c2ccc(OCCC)cc2)NC3c2ccc(OCCC)cc2)cc1 (stereo not drawn) | > 128 µg/mL | > 128 µg/mL | 16 µg/mL (≈ 22.7 µM) | 32 µg/mL (≈ 45.3 µM) | > 128 µg/mL | > 128 µg/mL | 64 µg/mL (≈ 90.7 µM) | 16 µg/mL (≈ 22.7 µM) | 8
CCOc1ccc(C2NC(c3ccc(OCC)cc3)C3C(=NO)C2C(c2ccc(OCC)cc2)NC3c2ccc(OCC)cc2)cc1 (stereo not drawn) | > 128 µg/mL | > 128 µg/mL | 32 µg/mL (≈ 50.3 µM) | 64 µg/mL (≈ 101 µM) | > 128 µg/mL | > 128 µg/mL | 32 µg/mL (≈ 50.3 µM) | 16 µg/mL (≈ 25.2 µM) | 
CON=C1C2C(c3cccc(Cl)c3)NC(c3cccc(Cl)c3)C1C(c1cccc(Cl)c1)NC2c1cccc(Cl)c1 (stereo not drawn) | > 128 µg/mL | > 128 µg/mL | 64 µg/mL (≈ 105 µM) | > 128 µg/mL | > 128 µg/mL | > 128 µg/mL | > 128 µg/mL | 64 µg/mL (≈ 105 µM) | 
ON=C1C2C(c3cccc(Oc4ccccc4)c3)NC(c3cccc(Oc4ccccc4)c3)C1C(c1cccc(Oc3ccccc3)c1)NC2c1cccc(Oc2ccccc2)c1 (stereo not drawn) | > 128 µg/mL | > 128 µg/mL | > 128 µg/mL | > 128 µg/mL | 128 µg/mL (≈ 155 µM) | 128 µg/mL (≈ 155 µM) | > 128 µg/mL | > 128 µg/mL | 
CON=C1C2C(c3cccc(F)c3)NC(c3cccc(F)c3)C1C(c1cccc(F)c1)NC2c1cccc(F)c1 (stereo not drawn) | > 128 µg/mL | > 128 µg/mL | 64 µg/mL (≈ 117 µM) | > 128 µg/mL | 32 µg/mL (≈ 58.7 µM) | > 128 µg/mL | 16 µg/mL (≈ 29.3 µM) | 16 µg/mL (≈ 29.3 µM) | 
CCOc1ccccc1C1NC(c2ccccc2OCC)C2C(=NO)C1C(c1ccccc1OCC)NC2c1ccccc1OCC (stereo not drawn) | > 128 µg/mL | > 128 µg/mL | 64 µg/mL (≈ 101 µM) | 64 µg/mL (≈ 101 µM) | > 128 µg/mL | > 128 µg/mL | 32 µg/mL (≈ 50.3 µM) | 32 µg/mL (≈ 50.3 µM) | 
ON=C1C2C(c3ccccc3Br)NC(c3ccccc3Br)C1C(c1ccccc1Br)NC2c1ccccc1Br (stereo not drawn) | > 128 µg/mL | > 128 µg/mL | > 128 µg/mL | > 128 µg/mL | > 128 µg/mL | > 128 µg/mL | > 128 µg/mL | > 128 µg/mL | 

Second part, led by results:

MIC90 [1] | MIC90 [2] | MIC90 [3] | MIC90 [4] | MIC90 [5] | MIC90 [6] | MIC90 [7] | MIC90 [8] | Structure (SMILES) | Ratio [9]
> 128 µg/mL | > 128 µg/mL | > 128 µg/mL | > 128 µg/mL | 128 µg/mL (≈ 270 µM) | > 128 µg/mL | 128 µg/mL (≈ 270 µM) | > 128 µg/mL | CON=C1C2C(c3ccccc3)NC(c3ccccc3)C1C(c1ccccc1)NC2c1ccccc1 (stereo not drawn) | 
64 µg/mL (≈ 91.7 µM) | > 128 µg/mL | 16 µg/mL (≈ 22.9 µM) | > 128 µg/mL | > 128 µg/mL | 32 µg/mL (≈ 45.9 µM) | 64 µg/mL (≈ 91.7 µM) | 64 µg/mL (≈ 91.7 µM) | C=CCOc1ccc(C2NC(c3ccc(OCC=C)cc3)C3C(=NOC)C2C(c2ccc(OCC=C)cc2)NC3c2ccc(OCC=C)cc2)cc1 (stereo not drawn) | 
64 µg/mL (≈ 120 µM) | > 128 µg/mL | 32 µg/mL (≈ 60.2 µM) | > 128 µg/mL | 32 µg/mL (≈ 60.2 µM) | 64 µg/mL (≈ 120 µM) | 16 µg/mL (≈ 30.1 µM) | 4 µg/mL (≈ 7.53 µM) | ON=C1C2C(c3ccccc3F)NC(c3ccccc3F)C1C(c1ccccc1F)NC2c1ccccc1F (stereo not drawn) | 
64 µg/mL (≈ 82.6 µM) | > 128 µg/mL | 128 µg/mL (≈ 165 µM) | > 128 µg/mL | > 128 µg/mL | 32 µg/mL (≈ 41.3 µM) | > 128 µg/mL | > 128 µg/mL | ON=C1C2C(c3ccc(Br)cc3)NC(c3ccc(Br)cc3)C1C(c1ccc(Br)cc1)NC2c1ccc(Br)cc1 (stereo not drawn) | 
64 µg/mL (≈ 117 µM) | 8 µg/mL (≈ 14.7 µM) | 16 µg/mL (≈ 29.3 µM) | 32 µg/mL (≈ 58.7 µM) | 2 µg/mL (≈ 3.67 µM) | > 128 µg/mL | 4 µg/mL (≈ 7.33 µM) | 2 µg/mL (≈ 3.67 µM) | CON=C1C2C(c3ccc(F)cc3)NC(c3ccc(F)cc3)C1C(c1ccc(F)cc1)NC2c1ccc(F)cc1 (stereo not drawn) | 
